# ChEMBL document CHEMBL1777792, “Synthesis and evaluation of indole-based new scaffolds for antimicrobial activities--identification of promising candidates” (Bioorg Med Chem Lett, 2011)
# What was measured:
# Escherichia coli [1] = test: Antibacterial activity against Escherichia coli harboring ampicillin-resistance gene encoding plasmid at 357 ug/ml after 24 hrs by disc diffusion assay; assay type: functional; details: read-out: DIZ
# How it was run: (§1)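 Disc diffusion used an E. coli strain carrying a plasmid that encodes an ampicillin-resistance gene. Inhibition zone diameters were recorded and compared against the corresponding solvent controls.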
# Candida albicans [2] = test: Antifungal activity against Candida albicans in yeast extract-peptone-glucose medium at 357 ug/ml after 48 hrs by disc diffusion assay; assay type: functional; details: read-out: DIZ
# How it was run: (§2)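 C. albicans cells at a set number were spread on YEPD agar, either plain or containing the cell-wall disruptant named in the line (SDS, Congo red or calcofluor white). Compound solution, or the reference solvent as control, was spotted onto 0.5 cm discs placed on the lawn. Plates were incubated at 30 °C and the inhibition zone diameter was measured.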
# Candida albicans [3] = test: Antifungal activity against Candida albicans in yeast extract-peptone-glucose medium at 357 ug/ml after 48 hrs by disc diffusion assay in presence of 100 ug/ml of calcofluor white; assay type: functional; how it was run: as §2
# Candida albicans [4] = test: Antifungal activity against Candida albicans in yeast extract-peptone-glucose medium at 357 ug/ml after 48 hrs by disc diffusion assay in presence of 150 ug/ml of congo red; assay type: functional; how it was run: as §2
# Escherichia coli [5] = test: Antibacterial activity against Escherichia coli harboring ampicillin-resistance gene encoding plasmid at 600 ug/ml after 24 hrs by disc diffusion assay; assay type: functional; details: read-out: DIZ; how it was run: as §1
# Candida albicans [6] = test: Antifungal activity against Candida albicans in yeast extract-peptone-glucose medium at 600 ug/ml after 48 hrs by disc diffusion assay; assay type: functional; details: read-out: DIZ
# How it was run: (§3)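 Solid-phase assay on YEPD agar spread with a set number of C. albicans cells. Compound solution and reference solvent spotted onto 0.5 cm discs. Plates incubated at 30 °C, and inhibition zone diameter measured against solvent control.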
# Candida albicans [7] = test: Antifungal activity against Candida albicans in yeast extract-peptone-glucose medium at 600 ug/ml after 48 hrs by disc diffusion assay in presence of 100 ug/ml of calcofluor white; assay type: functional
# How it was run: (§4)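 Disc diffusion on YEPD agar containing a cell-wall-disrupting agent (SDS, Congo red or calcofluor white) and spread with a set number of C. albicans cells. Compound and reference solvent spotted on 0.5 cm discs. Incubated at 30 °C, then inhibition zone diameter measured against solvent.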
# Candida albicans [8] = test: Antifungal activity against Candida albicans in yeast extract-peptone-glucose medium at 600 ug/ml after 48 hrs by disc diffusion assay in presence of 150 ug/ml of congo red; assay type: functional; how it was run: as §4
# Candida albicans [9] = test: Antifungal activity against Candida albicans in yeast extract-peptone-glucose medium at 600 ug/ml after 48 hrs by disc diffusion assay in presence of 0.01% of sodium dodecylsulphate; assay type: functional; details: read-out: DIZ; how it was run: as §4
# Candida albicans [10] = test: Antifungal activity against Candida albicans in yeast extract-peptone-glucose medium at 600 ug/ml after 48 hrs by disc diffusion assay in presence of […]; assay type: functional; details: in the assay text read “20 ug/ml” for “150 ug/ml”
# How it was run: (§5)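 Tests whether compounds enhance the toxicity of rhodamine 6G, a substrate of the Cdr1p/Cdr2p drug pumps. YEPD agar containing R6G spread with C. albicans. Compound and solvent spotted on 0.5 cm discs, incubated at 30 °C, and zone diameter read relative to solvent control.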
# Candida albicans [11] = test: Antifungal activity against Candida albicans in synthetic dextrose minimal medium after 48 hrs by ELISA based serial dilution method
# Escherichia coli [12] = test: Antibacterial activity against Escherichia coli harboring ampicillin-resistance gene encoding plasmid at 238 ug/ml after 24 hrs by disc diffusion assay; assay type: functional; details: read-out: DIZ; how it was run: as §1
# Candida albicans [13] = test: Antifungal activity against Candida albicans in yeast extract-peptone-glucose medium at 238 ug/ml after 48 hrs by disc diffusion assay; assay type: functional; details: read-out: DIZ; how it was run: as §2
# Candida albicans [14] = test: Antifungal activity against Candida albicans in yeast extract-peptone-glucose medium at 238 ug/ml after 48 hrs by disc diffusion assay in presence of 150 ug/ml of congo red; assay type: functional; how it was run: as §2
# Candida albicans [15] = test: Antifungal activity against Candida albicans in yeast extract-peptone-glucose medium at 238 ug/ml after 48 hrs by disc diffusion assay in presence of 0.01% of sodium dodecylsulphate; assay type: functional; details: read-out: DIZ; how it was run: as §2
# Candida albicans [16] = test: Antifungal activity against Candida albicans in yeast extract-peptone-glucose medium at 238 ug/ml after 48 hrs by disc diffusion assay in presence of […]; assay type: functional
# How it was run: (§6)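 This is a C. albicans disc diffusion on YEPD agar containing rhodamine 6G, a substrate of the Cdr1p/Cdr2p ATP-dependent efflux pumps, to test for enhanced R6G toxicity. A set number of cells was spread, and 0.5 cm discs were spotted with compound solution or reference solvent. Plates were incubated at 30 °C and the zone diameter was measured.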
# Escherichia coli [17] = test: Antibacterial activity against Escherichia coli harboring ampicillin-resistance gene encoding plasmid at 545 ug/ml after 24 hrs by disc diffusion assay; assay type: functional; details: read-out: DIZ; how it was run: as §1
# Candida albicans [18] = test: Antifungal activity against Candida albicans in yeast extract-peptone-glucose medium at 545 ug/ml after 48 hrs by disc diffusion assay; assay type: functional; details: read-out: DIZ; how it was run: as §2
# Candida albicans [19] = test: Antifungal activity against Candida albicans in yeast extract-peptone-glucose medium at 545 ug/ml after 48 hrs by disc diffusion assay in presence of 100 ug/ml of calcofluor white; assay type: functional
# How it was run: (§7)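 C. albicans cells were spread at a set number over YEPD agar containing the additive named in the line. Discs 0.5 cm across were placed on the lawn and spotted with test compound solution or reference solvent. Plates were incubated at 30 °C. The inhibition zone diameter was measured in mm and compared with the solvent-control disc.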
# Candida albicans [20] = test: Antifungal activity against Candida albicans in yeast extract-peptone-glucose medium at 545 ug/ml after 48 hrs by disc diffusion assay in presence of 150 ug/ml of congo red; assay type: functional; how it was run: as §7
# Candida albicans [21] = test: Antifungal activity against Candida albicans in yeast extract-peptone-glucose medium at 545 ug/ml after 48 hrs by disc diffusion assay in presence of 0.01% of sodium dodecylsulphate; assay type: functional; details: read-out: DIZ; how it was run: as §2
# Candida albicans [22] = test: Antifungal activity against Candida albicans in yeast extract-peptone-glucose medium at 545 ug/ml after 48 hrs by disc diffusion assay in presence of 150 ug/ml of rhodamine 6G; assay type: functional; how it was run: as §7
# Escherichia coli [23] = test: Antibacterial activity against Escherichia coli harboring ampicillin-resistance gene encoding plasmid at 257 ug/ml after 24 hrs by disc diffusion assay; assay type: functional; details: read-out: DIZ; how it was run: as §1
# Candida albicans [24] = test: Antifungal activity against Candida albicans in yeast extract-peptone-glucose medium at 257 ug/ml after 48 hrs by disc diffusion assay; assay type: functional; details: read-out: DIZ; how it was run: as §3
# Candida albicans [25] = test: Antifungal activity against Candida albicans in yeast extract-peptone-glucose medium at 257 ug/ml after 48 hrs by disc diffusion assay in presence of 100 ug/ml of calcofluor white; assay type: functional; how it was run: as §4
# Candida albicans [26] = test: Antifungal activity against Candida albicans in yeast extract-peptone-glucose medium at 257 ug/ml after 48 hrs by disc diffusion assay in presence of 150 ug/ml of congo red; assay type: functional; how it was run: as §4
# Candida albicans [27] = test: Antifungal activity against Candida albicans in yeast extract-peptone-glucose medium at 257 ug/ml after 48 hrs by disc diffusion assay in presence of 0.01% of sodium dodecylsulphate; assay type: functional; details: read-out: DIZ; how it was run: as §4
# Candida albicans [28] = test: Antifungal activity against Candida albicans in yeast extract-peptone-glucose medium at 257 ug/ml after 48 hrs by disc diffusion assay in presence of […]; assay type: functional; details: in the assay text read “20 ug/ml” for “150 ug/ml”; how it was run: as §5
# Escherichia coli [29] = test: Antibacterial activity against Escherichia coli harboring ampicillin-resistance gene encoding plasmid at 187 ug/ml after 24 hrs by disc diffusion assay; assay type: functional; details: read-out: DIZ; how it was run: as §1
# Candida albicans [30] = test: Antifungal activity against Candida albicans in yeast extract-peptone-glucose medium at 187 ug/ml after 48 hrs by disc diffusion assay; assay type: functional; details: read-out: DIZ; how it was run: as §2
# Candida albicans [31] = test: Antifungal activity against Candida albicans in yeast extract-peptone-glucose medium at 187 ug/ml after 48 hrs by disc diffusion assay in presence of 100 ug/ml of calcofluor white; assay type: functional; how it was run: as §2
# Candida albicans [32] = test: Antifungal activity against Candida albicans in yeast extract-peptone-glucose medium at 187 ug/ml after 48 hrs by disc diffusion assay in presence of 150 ug/ml of congo red; assay type: functional; how it was run: as §2
# Candida albicans [33] = test: Antifungal activity against Candida albicans in yeast extract-peptone-glucose medium at 187 ug/ml after 48 hrs by disc diffusion assay in presence of 0.01% of sodium dodecylsulphate; assay type: functional; details: read-out: DIZ; how it was run: as §2
# Candida albicans [34] = test: Antifungal activity against Candida albicans in yeast extract-peptone-glucose medium at 187 ug/ml after 48 hrs by disc diffusion assay in presence of […]; assay type: functional; how it was run: as §6
structure (smiles),measurement,setting,value
O=C(C(=O)N1CCOCC1)c1cn(CCCCCCn2cc(C(=O)C(=O)N3CCOCC3)c3ccccc32)c2ccccc12,zone of inhibition at 357 µg/mL,Escherichia coli [1],7.5 mm
same,zone of inhibition at 357 µg/mL,Candida albicans [2],5.5 mm
same,diameter of the inhibition zone (DIZ),Candida albicans [3],6.5 mm
same,diameter of the inhibition zone (DIZ),Candida albicans [4],6.5 mm
O=C(NCc1ccccc1)C(=O)c1cn(Cc2ccc(Cn3cc(C(=O)C(=O)NCc4ccccc4)c4ccccc43)cc2)c2ccccc12,zone of inhibition at 600 µg/mL,Escherichia coli [5],9 mm
same,zone of inhibition at 600 µg/mL,Candida albicans [6],12.5 mm
same,diameter of the inhibition zone (DIZ),Candida albicans [7],11.5 mm
same,diameter of the inhibition zone (DIZ),Candida albicans [8],10.5 mm
same,zone of inhibition at 600 µg/mL,Candida albicans [9],12.5 mm
same,diameter of the inhibition zone (DIZ),Candida albicans [10],11 mm
same,IC50,Candida albicans [11],0.02 mM
O=C(C(=O)N1CCCCC1)c1cn(CCCCCCn2cc(C(=O)C(=O)N3CCCCC3)c3ccccc32)c2ccccc12,zone of inhibition at 238 µg/mL,Escherichia coli [12],7.5 mm
same,zone of inhibition at 238 µg/mL,Candida albicans [13],6.5 mm
same,diameter of the inhibition zone (DIZ),Candida albicans [14],6 mm
same,zone of inhibition at 238 µg/mL,Candida albicans [15],6.5 mm
same,diameter of the inhibition zone (DIZ),Candida albicans [16],5.5 mm
O=C(C(=O)N1CCCC1)c1cn(CCCCCCn2cc(C(=O)C(=O)N3CCCC3)c3ccccc32)c2ccccc12,zone of inhibition at 545 µg/mL,Escherichia coli [17],11.5 mm
same,zone of inhibition at 545 µg/mL,Candida albicans [18],14.5 mm
same,diameter of the inhibition zone (DIZ),Candida albicans [19],11 mm
same,diameter of the inhibition zone (DIZ),Candida albicans [20],10.5 mm
same,zone of inhibition at 545 µg/mL,Candida albicans [21],15.5 mm
same,diameter of the inhibition zone (DIZ),Candida albicans [22],12.5 mm
O=C(C(=O)N1CCCC1)c1cn(CCCn2cc(C(=O)C(=O)N3CCCC3)c3cc(Br)ccc32)c2ccc(Br)cc12,zone of inhibition at 257 µg/mL,Escherichia coli [23],13.5 mm
same,zone of inhibition at 257 µg/mL,Candida albicans [24],11.5 mm
same,diameter of the inhibition zone (DIZ),Candida albicans [25],11.5 mm
same,diameter of the inhibition zone (DIZ),Candida albicans [26],11.5 mm
same,zone of inhibition at 257 µg/mL,Candida albicans [27],11.5 mm
same,diameter of the inhibition zone (DIZ),Candida albicans [28],12 mm
same,IC50,Candida albicans [11],29.2 mM
O=C(C(=O)N1CCCC1)c1cn(Cc2ccc(Cn3cc(C(=O)C(=O)N4CCCC4)c4ccccc43)cc2)c2ccccc12,zone of inhibition at 187 µg/mL,Escherichia coli [29],7 mm
same,zone of inhibition at 187 µg/mL,Candida albicans [30],7.5 mm
same,diameter of the inhibition zone (DIZ),Candida albicans [31],6.5 mm
same,diameter of the inhibition zone (DIZ),Candida albicans [32],7 mm
same,zone of inhibition at 187 µg/mL,Candida albicans [33],8 mm
same,diameter of the inhibition zone (DIZ),Candida albicans [34],7 mm
